This is a sample that favours compounds with a hit; in the whole collection about 3.3% have one here.
SENP6 inh: SENP6 protease inhibitors, primary screen, biochemical, luminescence, uHTS. AID 2599, 2010. Recombinant SENP6 catalytic domain, aminoluciferin luminescence. inhibition, % at 10 µM. 330,000 compounds, 1.8% hits. Sentrin-specific protease 6 (Homo sapiens), Q9GZR1;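 active = inhibition above about 50% at the single tested dose, limit read from the data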;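 also: plate controls were DMSO wells with enzyme for no effect and DMSO wells lacking enzyme for full effect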
NRP1-CendR mod: modulators of CendR peptide binding to NRP-1, primary screen, biochemical, fluorescence polarization, uHTS | Neuropilin-1 (Homo sapiens), O14786 | FAM-RPARPAR peptide binding to NRP-1 | inhibition, % at 25 µM | 360,000 compounds, 0.85% hits | AID 602438, 2012;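 active = inhibition or corrected inhibition above about 18%, plus a signal ratio from 0.5 to 1.5, limit read from the data, passing the limit was not always enough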
SENP8 block-1: SENP8 protease inhibitors, primary screen, biochemical, luminescence; Sentrin-specific protease 8 (Homo sapiens), Q96LD8; purified SENP8, Z-RLRGG-aminoluciferin cleavage; inhibition, % at 10 µM; 330,000 compounds, 1.2% hits; AID 2540, 2010; in the data active = inhibition above about 50%
SENP1 inh: human SENP1 catalytic domain inhibitors, primary screen, biochemical, FRET, uHTS; recombinant SENP1 catalytic domain, CyPet-SUMO1-YPet FRET cleavage; inhibition, % at 10 µM; 360,000 compounds, 0.21% hits; AID 624204, 2012;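 active = inhibition at least 30% at 10 µM, raw YFP signal under a set limit, fluorescence ratio 0.5 to 1.5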;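 also: 0% = enzyme with DMSO and 100% = no enzyme wells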
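System: Recombinant human SENP1 catalytic domain, His6-tagged | Incubation: Enzyme reaction for 50 min at room temperature, dark | Medium: Tris pH 8 with BME, BSA, NP40 and catalase | Also added: 25 nM SUMO1 FRET substrate | Compound: 10 µM single point, 0.5% DMSO | Measured by: FRET fluorescence in CFP and YFP emission channels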
SENP7 inh: SENP7 protease inhibitors, primary screen, biochemical, luminescence, uHTS. AID 434973, 2010. 330,000 compounds, 1.5% hits. Sentrin-specific protease 7 (Homo sapiens), Q9BQF6. inhibition, % at 5 µM. recombinant SENP7, Z-RLRGG-aminoluciferin luminescence, 40 min;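 active = inhibition above about 50% at the single test dose, limit read from the data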;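 also: plate controls were DMSO with enzyme for no effect and no enzyme buffer wells for full effect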
SENP8 block-2: human SENP8 protease inhibitors, primary screen, biochemical, fluorescence, Nedd8 protein substrate, uHTS | 360,000 compounds, 0.64% hits | inhibition, % at 20 µM | Sentrin-specific protease 8 (Homo sapiens), Q96LD8 | recombinant SENP8; in the data active = inhibition mostly above about 40%, no sharp cut-off; inactive = mostly below about 27%
Starred values were filed as active, the others as inactive; i = inactive; . = not tested or not shown.

SMILES	SENP6 inh	NRP1-CendR mod	SENP8 block-1	SENP1 inh	SENP7 inh	SENP8 block-2
CCNC(=O)C1CCCN(C(=O)C(c2ccccc2)c2ccccc2)CC1 (stereo unspecified)	.	-9	.	1	.	9
CCc1onc(C)c1C(=O)Nc1cc(C)ccc1OC	5	34*	-3	3	-3	18
O=C(/C=C/[C@H]1O[C@@H](n2ccc(=O)[nH]c2=O)[C@H](O)[C@@H]1O)N1CCN(CCc2ccccc2)CC1	.	12	.	2	.	20
CCOC(=O)c1ccc2ncc(-c3ccccc3)nc2c1	.	0	.	1	.	5
COc1ccc(-c2coc3cc(O)cc(O)c3c2=O)cc1	42	-2	32	0	27	19
Oc1c(Br)cc(Br)cc1CNc1ccccn1	3	0	3	2	0	34
CC(C)(C)n1cnc2cc(NC(=O)c3ccccc3)ccc21	-4	23*	0	2	0	5
Cc1onc(-c2ccccc2)c1C(=O)N1CCCC1	-7	21*	-11	1	2	1
O=C(c1ccc(F)cc1)C(CN1CCOCC1)c1ccccc1 (stereo unspecified)	-9	27*	1	3	2	10
Nc1nc2ccccc2cc1C(=O)NCCCCc1ccccc1	.	8	.	-19	.	-373
CC(=O)Oc1cccc(C(=O)Nc2ccccc2C(=O)N2CCCC2)c1	-12	20*	-10	0	-5	-1
Cn1cc(/C=C2\SC(=S)N(NC(=O)c3ccccc3Cl)C2=O)c2ccccc21	.	-31	.	-27	.	44*
CCc1nc2ccc(C(=O)N3CCNC(=O)C3)cn2c1N(C)CCC(C)C	.	2	.	-29	.	-14
COc1ccc(-c2nc3ccc(Br)cn3c2Cc2ccsc2)cc1OC	.	-23	.	0	.	-24
C=CCn1c(=N)c(C#N)cc2c(=O)n3ccccc3nc21	-24	36*	5	8	0	-487
Cn1c(=O)c2c(nc(NCc3ccccc3)n2C)n(C)c1=O	1	-11	-3	2	-4	10
COc1ccc(NC(=S)NNc2ccc([N+](=O)[O-])cc2S(=O)(=O)Nc2ccc(C)cc2C)cc1	0	-44	-2	42*	-12	27
Cc1ccc(N2C(=O)NC(NS(=O)(=O)c3ccccc3)(C(F)(F)F)C2=O)cc1 (stereo unspecified)	-28	26*	-4	2	-1	2
C[C@@H]1CN([C@@H](C)CO)S(=O)(=O)c2ccc(C#CC(C)(C)O)cc2O[C@H]1CN(C)C(=O)C1CCCCC1	.	13	.	3	.	-2
NC1=C(Cl)C(=O)c2ccccc2C1=O	.	27*	.	-1	.	83*
COc1cc2cc(C#N)c(SCC(=O)N3CCOCC3)nc2cc1OC	-2	-7	1	-18	1	-184
CCOc1ccc(NC(=O)COc2ccc(C(=O)NCc3cccc(OC)c3)cc2OC)cc1	-10	-11	2	-3	-3	2
CCOc1ccc(NC(=O)COC(=O)c2ccc3c(c2)OCCO3)cc1	1	9	-3	-2	7	12
CN(C)/C=C/C(=O)c1ccc(Oc2ncccn2)cc1	-7	12	-9	-4	-6	1
Cc1occc1C(=O)NC(C)CCc1ccccc1 (stereo unspecified)	3	24*	6	-3	0	8
SMILES	SENP6 inh	NRP1-CendR mod	SENP8 block-1	SENP1 inh	SENP7 inh	SENP8 block-2
Cc1nc(SCC(=O)NCC2CCCO2)c2c3c(sc2n1)CCCC3 (stereo unspecified)	-11	30*	-8	-1	-12	13
O=S(=O)(NCc1ccc(F)cc1)c1ccc(-n2cccn2)cc1	11	21*	-3	2	3	5
CC(C)NC(=O)Nc1ccc2c(c1)C(=O)N([C@H](C)CO)C[C@H](C)[C@@H](CN(C)Cc1ccc(C(F)(F)F)cc1)OCCCC[C@H](C)O2	.	-7	.	0	.	-6
CC[C@@]1(C(=O)OC)N[C@H](CN(C)S(=O)(=O)c2ccc(OC(F)(F)F)cc2)[C@@H]2C(=O)N(C)C(=O)[C@@H]21	26	-16	7	1	10	6
CCOc1ccc2[nH]c(O)c(NC(C)=O)c2c1	-27	28*	1	1	12	-3
Cc1cc(O)c(/C=N/Nc2ccc(Cl)cc2)c(=O)o1	85*	-12	80*	-10	56*	-101
Cc1cc2cc(CNC(=O)c3ccc(S(=O)(=O)N4CCOCC4)cc3)ccc2n1C	-8	28*	3	-2	0	-34
CCC(=O)c1cn(CC(=O)Nc2ccccc2)c2ccccc12	-25	34*	-4	4	-7	5
Cc1ccc(NS(=O)(=O)c2cc([N+](=O)[O-])ccc2NNC(=S)Nc2cccc(Cl)c2)c(C)c1	.	-132	.	54*	.	35
Cc1ccc(S(=O)(=O)N2C[C@]3(O)C[C@@H]4C(=O)N(c5ccccc5)C(=O)[C@@H]4C[C@]3(OC(=O)NCC3CCCCC3)C2)cc1	.	-5	.	0	.	-4
COC(=O)c1cc(C(=O)N2CCN(C(=O)c3ccco3)CC2)cc([N+](=O)[O-])c1	-5	7	-4	1	-4	-1
COc1ccc(NC(=O)c2sccc2C)cn1	31	4	22	0	27	7
CN(C)S(=O)(=O)c1ccc(NC(=O)/C=C/c2ccccc2Cl)cc1	-8	-1	-20	1	-1	-10
CC(=O)NC(c1ccccc1)c1cc([N+](=O)[O-])c2cccnc2c1O (stereo unspecified)	9	9	5	-1	7	52*
N#CC1C(C#N)N2CCCN2C1c1ccc(Br)cc1 (stereo unspecified)	-17	31*	0	1	0	4
Cc1cccc(N(CC(=O)NCc2ccc(F)cc2)C(=O)c2csnn2)c1C	-2	20*	-1	6	3	6
COc1ccc(Cn2c(C3CC3)nc3ccc(NC(=O)c4cccnc4)cc3c2=O)cc1	-10	32*	1	-5	3	-37
Cc1ccc(NC2=CC(=O)CC(C)(C)C2)cc1Cl	7	-9	-1	-92	3	-151
O=C(N/N=C\c1ccc(Oc2ccccc2)cc1)c1csnn1	75*	-2	71*	2	77*	0
Cc1ccc(CN2C(=O)c3ccccc3C2c2nnnn2-c2c(C)cccc2C)cc1 (stereo unspecified)	.	-4	.	0	.	18

From PubChem BioAssay
